What was measured:
[1] = biological target: Endothelin ETA receptor (Human) (Homo sapiens, UniProt P25101); assay: [125I]-Endothelin-1; type: binding; conditions: 0.1 mM l-menthol; Human recombinant
[2] = tested on: GABA transporter; assay: gamma-[3H]-Aminobutyric Acid; type: binding; conditions: 0.1 mM l-menthol; Rat cerebral cortex; in the presence of isoguvacine hydrochloride and S (−)-baclofen hydrochloride
[3] = tested on: Glutamate receptor (NMDA agonist site); assay: [3H]-CGP-39653 binding assay; conditions: 0.1 mM l-menthol; Rat cerebral cortex
[4] = tested on: K channel KA; assay: [125I]-Dendrotoxin binding assay; conditions: 0.1 mM l-menthol; Rat cerebral cortex
[5] = biological target: Serotonin transporter (Human) (Homo sapiens, UniProt P31645); assay: [3H]-Imipramine hydrochloride binding assay; conditions: 0.1 mM l-menthol; Human recombinant
[6] = tested on: Na Channel; type: binding; conditions: 0.1 mM l-menthol; Rat whole brain
[7] = biological target: Serotonin 5HT2A receptor (Human) (Homo sapiens, UniProt P28223); assay: [3H]-Ketanserin hydrochloride binding assay; conditions: 0.1 mM l-menthol; Human recombinant
[8] = biological target: Histamine H1 receptor (Human) (Homo sapiens, UniProt P35367); assay: [3H]-Pyrilamine binding assay; conditions: 0.1 mM l-menthol; Human recombinant
[9] = tested on: K Channel KATP; assay: [3H]-Glybenclamide binding assay; conditions: 0.1 mM l-menthol; Rat whole brain
[10] = biological target: Opiate κ receptor (Human) (Homo sapiens, UniProt P41145); type: binding; conditions: 0.1 mM l-menthol
[11] = biological target: Histamine H2 receptor (Human) (Homo sapiens, UniProt P25021); assay: [3H]-Tiotidine binding assay; conditions: 0.1 mM l-menthol; Human recombinant
[12] = biological target: Opiate μ receptor (Human) (Homo sapiens, UniProt P35372); assay: [3H]-Diprenorphine binding assay; conditions: 0.1 mM l-menthol; Human recombinant
[13] = tested on: 88 different ligands for specific biomolecules; assay: Binding assay, 88 different ligands; conditions: 0.1 mM l-menthol
[14] = biological target: GABA B receptor (Rattus norvegicus, UniProt Q9Z0U4); assay: gamma-[3H]-Aminobutyric Acid; type: binding; conditions: 0.1 mM l-menthol; Rat cerebellum
[15] = biological target: Serotonin 5HT3 receptor (Human) (Homo sapiens, UniProt P46098); assay: [3H]-GR65630 binding assay; conditions: 0.1 mM l-menthol; Human recombinant
[16] = tested on: GABA A receptor (Benzodiazepine site); assay: [3H]-Flunitrazepam binding assay; conditions: 0.1 mM l-menthol; Rat whole brain
[17] = tested on: mouse ambulation; assay: Measurement of mouse ambulatory activity; type: in vivo; conditions: mice
Method in brief: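 Ambulometer (SAM-10) recording; 30-min adaptation, then s.c. saline or 100, 200, 400 or 800 mg/kg test compound; n = 19–20 mice per group. Each mouse's activity normalized to its total adaptation-period activity, binned per 10 min (median, quartiles); total normalized activity over 60 min post-dose compared by Kruskal-Wallis then Wilcoxon versus vehicle, P < 0.05.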

[18] = biological target: VIP 1 receptor (Human) (Homo sapiens, UniProt P32241); assay: [125I]-Vasoactive Intestinal Polypeptide binding assay; conditions: 0.1 mM l-menthol; Human receptor (Non-recombinant)
[19] = biological target: α2A-Adrenergic receptor (Human) (Homo sapiens, UniProt P08913); assay: [3H]-Rauwolscine hydrochloride binding assay; conditions: 0.1 mM l-menthol; Human recombinant
[20] = biological target: Muscarinic M2 receptor (Human) (Homo sapiens, UniProt P08172); assay: [3H]-Scopolamine Methyl Chloride binding assay; conditions: 0.1 mM l-menthol; Human recombinant
[21] = biological target: Melatonin MT1 receptor (Human) (Homo sapiens, UniProt P48039); assay: [125I]-Melatonin binding assay; conditions: 0.1 mM l-menthol; Human recombinant
[22] = biological target: Opiate ORL1 receptor (Human) (Homo sapiens, UniProt P41146); assay: [3H]-Nociceptin binding assay; conditions: 0.1 mM l-menthol; Human recombinant
[23] = tested on: Glutamate (NMDA polyamine site); assay: [3H]-Ifenprodil binding assay; conditions: 0.1 mM l-menthol; Rat cerebral cortex
[24] = biological target: Glutamate receptor (NMDAglycine site) (Rattus norvegicus, UniProt P35439); assay: [3H]-MDL105,519 binding assay; conditions: 0.1 mM l-menthol; Rat cerebral cortex
[25] = tested on: Glutamate receptor (NMDA phencycidine site); assay: [3H]-; type: binding; conditions: 0.1 mM l-menthol; Rat cerebral cortex
[26] = biological target: Adenosine transporter (Human) (Homo sapiens, UniProt Q99808); assay: [3H]-S-; type: binding; conditions: 0.1 mM l-menthol; Human receptor
[27] = tested on: Leukotriene B4 receptor; assay: [3H]-Leukotriene B4 binding assay; conditions: 0.1 mM l-menthol; Guinea pig lung
[28] = tested on: IP3 receptor; assay: D-[3H]-Inositol-1,4,5-Triphosphate binding assay; conditions: 0.1 mM l-menthol; Rat cerebellum
[29] = biological target: Neuropeptide Y2 receptor (Human) (Homo sapiens, UniProt P49146); assay: [125I]-Peptide YY; type: binding; conditions: 0.1 mM l-menthol; Human receptor (Non-recombinant)
[30] = biological target: Adenosine A2a receptor (Human) (Homo sapiens, UniProt P29274); assay: [3H]-CGS21680 binding assay; conditions: 0.1 mM l-menthol; Human recombinant
[31] = biological target: Muscarinic M4 receptor (Human) (Homo sapiens, UniProt P08173); assay: [3H]-Scopolamine Methyl Chloride binding assay; conditions: 0.1 mM l-menthol; Human recombinant
[32] = biological target: α1A-Adrenergic receptor (Rattus norvegicus, UniProt P43140); assay: [3H]-Prazosin binding assay; conditions: 0.1 mM l-menthol; Rat submandibular gland
[33] = tested on: Nicotinic receptor (Human); assay: [3H]-; type: binding; conditions: 0.1 mM l-menthol; Human receptor (Non-recombinant)
[34] = biological target: Serotonin 5HT1A receptor (Human) (Homo sapiens, UniProt P08908); assay: [3H]-8-Hydreoxy-DPAT binding assay; conditions: 0.1 mM l-menthol; Human recombinant
[35] = biological target: Neuropeptide Y1 receptor (Human) (Homo sapiens, UniProt P25929); assay: [125I]-Peptide YY; type: binding; conditions: 0.1 mM l-menthol; Human receptor (Non-recombinant)
[36] = biological target: Dopamine transporter (Human) (Homo sapiens, UniProt Q01959); assay: [3H]-WIN35,428 binding assay
[37] = biological target: Bradykinin B1 receptor (Human) (Homo sapiens, UniProt P46663); assay: [3H]-Kallidin; type: binding; conditions: 0.1 mM l-menthol; Human recombinant
[38] = biological target: Testosterone receptor (Human) (Homo sapiens, UniProt P10275); assay: [3H]-Methyltrienolone; type: binding; conditions: 0.1 mM l-menthol
[39] = biological target: Neurokinin NK1 receptor (Human) (Homo sapiens, UniProt P25103); assay: [125I]-Substance P binding assay; conditions: 0.1 mM l-menthol; Human recombinant

Dopamine transporter (Human), sequence (Q01959 whole entry): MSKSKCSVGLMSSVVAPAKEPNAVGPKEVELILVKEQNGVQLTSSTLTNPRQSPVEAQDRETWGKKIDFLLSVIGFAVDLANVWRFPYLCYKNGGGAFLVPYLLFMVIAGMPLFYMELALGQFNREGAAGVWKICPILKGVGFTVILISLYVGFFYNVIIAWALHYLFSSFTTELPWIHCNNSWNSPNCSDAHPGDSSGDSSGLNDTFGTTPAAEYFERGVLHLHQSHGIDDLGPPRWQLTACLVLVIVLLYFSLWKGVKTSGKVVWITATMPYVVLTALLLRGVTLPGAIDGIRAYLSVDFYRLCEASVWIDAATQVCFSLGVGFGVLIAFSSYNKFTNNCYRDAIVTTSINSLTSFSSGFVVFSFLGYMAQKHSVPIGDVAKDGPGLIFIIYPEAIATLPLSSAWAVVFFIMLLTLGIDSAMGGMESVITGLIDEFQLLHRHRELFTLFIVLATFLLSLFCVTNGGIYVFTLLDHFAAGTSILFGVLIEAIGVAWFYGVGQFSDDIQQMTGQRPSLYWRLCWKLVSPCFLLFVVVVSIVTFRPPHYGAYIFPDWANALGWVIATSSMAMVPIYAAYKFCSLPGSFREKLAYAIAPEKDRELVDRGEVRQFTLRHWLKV
VIP 1 receptor (Human), sequence (P32241 31-457): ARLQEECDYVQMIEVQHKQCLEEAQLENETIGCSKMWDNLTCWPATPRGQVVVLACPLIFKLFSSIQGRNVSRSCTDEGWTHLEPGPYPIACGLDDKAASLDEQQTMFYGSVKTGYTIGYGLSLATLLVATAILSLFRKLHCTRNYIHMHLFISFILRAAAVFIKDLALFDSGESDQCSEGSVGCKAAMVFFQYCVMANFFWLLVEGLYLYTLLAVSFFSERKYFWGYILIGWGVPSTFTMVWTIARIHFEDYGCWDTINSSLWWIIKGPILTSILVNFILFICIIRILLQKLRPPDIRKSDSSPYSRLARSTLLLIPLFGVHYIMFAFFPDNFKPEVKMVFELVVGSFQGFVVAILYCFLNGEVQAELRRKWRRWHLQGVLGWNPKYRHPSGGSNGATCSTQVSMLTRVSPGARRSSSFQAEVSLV
Muscarinic M4 receptor (Human), sequence (P08173 whole entry): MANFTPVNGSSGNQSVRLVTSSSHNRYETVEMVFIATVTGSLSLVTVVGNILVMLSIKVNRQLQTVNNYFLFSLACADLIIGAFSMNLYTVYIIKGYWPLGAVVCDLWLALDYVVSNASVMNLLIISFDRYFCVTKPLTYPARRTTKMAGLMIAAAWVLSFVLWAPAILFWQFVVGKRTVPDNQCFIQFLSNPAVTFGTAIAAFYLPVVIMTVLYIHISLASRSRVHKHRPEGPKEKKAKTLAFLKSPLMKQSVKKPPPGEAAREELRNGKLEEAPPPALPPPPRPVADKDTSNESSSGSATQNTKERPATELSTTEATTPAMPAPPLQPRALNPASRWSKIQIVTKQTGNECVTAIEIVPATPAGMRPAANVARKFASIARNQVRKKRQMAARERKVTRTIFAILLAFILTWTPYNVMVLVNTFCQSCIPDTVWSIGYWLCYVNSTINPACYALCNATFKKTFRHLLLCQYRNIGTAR
α2A-Adrenergic receptor (Human), sequence (P08913 whole entry): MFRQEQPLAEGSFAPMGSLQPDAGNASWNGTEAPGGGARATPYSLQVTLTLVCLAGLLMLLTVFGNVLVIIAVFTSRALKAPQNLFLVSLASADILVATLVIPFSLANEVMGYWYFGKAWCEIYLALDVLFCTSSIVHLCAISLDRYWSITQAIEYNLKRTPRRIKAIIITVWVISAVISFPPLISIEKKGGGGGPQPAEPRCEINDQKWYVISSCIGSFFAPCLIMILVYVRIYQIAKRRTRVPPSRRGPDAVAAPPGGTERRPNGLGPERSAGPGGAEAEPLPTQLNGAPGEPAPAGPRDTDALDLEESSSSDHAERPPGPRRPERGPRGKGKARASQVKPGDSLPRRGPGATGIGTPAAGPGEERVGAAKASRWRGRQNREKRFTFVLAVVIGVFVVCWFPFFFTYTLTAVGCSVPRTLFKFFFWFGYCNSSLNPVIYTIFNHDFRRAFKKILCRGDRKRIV
Muscarinic M2 receptor (Human), sequence (P08172 whole entry): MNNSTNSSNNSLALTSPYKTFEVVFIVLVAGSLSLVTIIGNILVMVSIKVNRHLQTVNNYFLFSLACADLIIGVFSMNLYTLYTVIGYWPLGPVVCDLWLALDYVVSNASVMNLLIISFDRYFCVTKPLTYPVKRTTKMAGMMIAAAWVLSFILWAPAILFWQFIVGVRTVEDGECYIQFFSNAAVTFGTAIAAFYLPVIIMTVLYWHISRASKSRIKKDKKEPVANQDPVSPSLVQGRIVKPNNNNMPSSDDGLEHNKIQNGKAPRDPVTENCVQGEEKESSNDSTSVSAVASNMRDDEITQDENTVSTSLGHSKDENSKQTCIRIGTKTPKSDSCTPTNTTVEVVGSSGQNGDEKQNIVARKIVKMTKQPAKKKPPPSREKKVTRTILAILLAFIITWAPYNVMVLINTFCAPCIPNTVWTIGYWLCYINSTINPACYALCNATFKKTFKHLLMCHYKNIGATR
Opiate κ receptor (Human), sequence (P41145 whole entry): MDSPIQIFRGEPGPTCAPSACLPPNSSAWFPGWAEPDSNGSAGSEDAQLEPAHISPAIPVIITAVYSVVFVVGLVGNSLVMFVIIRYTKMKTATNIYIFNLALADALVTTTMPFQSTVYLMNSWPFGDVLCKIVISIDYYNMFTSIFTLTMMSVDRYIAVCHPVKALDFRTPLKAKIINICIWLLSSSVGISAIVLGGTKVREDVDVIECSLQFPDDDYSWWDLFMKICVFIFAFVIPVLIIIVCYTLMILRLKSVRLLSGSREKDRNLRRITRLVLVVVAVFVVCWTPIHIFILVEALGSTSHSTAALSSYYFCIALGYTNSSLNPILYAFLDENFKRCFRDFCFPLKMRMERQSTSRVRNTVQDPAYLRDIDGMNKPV
Opiate ORL1 receptor (Human), sequence (P41146 whole entry): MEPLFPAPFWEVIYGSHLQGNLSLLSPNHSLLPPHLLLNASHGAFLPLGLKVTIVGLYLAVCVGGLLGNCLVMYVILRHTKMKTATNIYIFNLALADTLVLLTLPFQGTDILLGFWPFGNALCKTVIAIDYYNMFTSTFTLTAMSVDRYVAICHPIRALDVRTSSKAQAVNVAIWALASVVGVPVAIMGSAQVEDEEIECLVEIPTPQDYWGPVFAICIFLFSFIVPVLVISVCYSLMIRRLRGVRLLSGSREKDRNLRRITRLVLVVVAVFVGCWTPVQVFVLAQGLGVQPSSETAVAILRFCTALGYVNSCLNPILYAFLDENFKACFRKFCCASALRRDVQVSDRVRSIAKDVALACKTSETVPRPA
Melatonin MT1 receptor (Human), sequence (P48039 whole entry): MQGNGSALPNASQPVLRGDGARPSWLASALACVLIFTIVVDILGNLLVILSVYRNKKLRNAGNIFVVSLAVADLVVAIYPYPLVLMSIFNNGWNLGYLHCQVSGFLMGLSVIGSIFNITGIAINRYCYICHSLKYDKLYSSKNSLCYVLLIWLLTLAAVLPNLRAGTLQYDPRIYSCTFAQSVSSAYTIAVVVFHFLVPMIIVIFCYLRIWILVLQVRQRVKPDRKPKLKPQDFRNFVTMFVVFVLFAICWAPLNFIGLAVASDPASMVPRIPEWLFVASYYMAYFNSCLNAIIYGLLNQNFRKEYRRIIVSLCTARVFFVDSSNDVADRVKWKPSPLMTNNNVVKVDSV
Adenosine A2a receptor (Human), sequence (P29274 whole entry): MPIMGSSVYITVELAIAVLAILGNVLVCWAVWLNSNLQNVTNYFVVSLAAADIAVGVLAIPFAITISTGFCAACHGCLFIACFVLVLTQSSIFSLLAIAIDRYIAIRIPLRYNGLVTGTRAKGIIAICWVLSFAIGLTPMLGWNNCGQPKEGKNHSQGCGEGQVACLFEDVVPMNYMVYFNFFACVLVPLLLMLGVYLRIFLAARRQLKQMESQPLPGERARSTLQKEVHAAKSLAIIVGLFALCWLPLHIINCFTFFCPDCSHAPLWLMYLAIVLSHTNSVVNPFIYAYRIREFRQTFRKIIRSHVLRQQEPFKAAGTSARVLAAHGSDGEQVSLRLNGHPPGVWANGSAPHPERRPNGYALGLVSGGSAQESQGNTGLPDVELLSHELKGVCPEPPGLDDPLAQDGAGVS
Bradykinin B1 receptor (Human), sequence (P46663 whole entry): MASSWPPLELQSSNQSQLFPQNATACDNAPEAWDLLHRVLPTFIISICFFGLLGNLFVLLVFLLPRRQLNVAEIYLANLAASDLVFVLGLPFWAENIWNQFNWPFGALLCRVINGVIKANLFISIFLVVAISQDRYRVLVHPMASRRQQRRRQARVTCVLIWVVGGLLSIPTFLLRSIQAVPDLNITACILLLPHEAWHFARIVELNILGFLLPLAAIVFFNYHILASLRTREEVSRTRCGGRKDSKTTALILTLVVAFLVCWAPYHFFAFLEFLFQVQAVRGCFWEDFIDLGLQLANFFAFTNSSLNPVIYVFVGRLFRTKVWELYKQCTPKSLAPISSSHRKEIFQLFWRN
Endothelin ETA receptor (Human), sequence (P25101 21-427): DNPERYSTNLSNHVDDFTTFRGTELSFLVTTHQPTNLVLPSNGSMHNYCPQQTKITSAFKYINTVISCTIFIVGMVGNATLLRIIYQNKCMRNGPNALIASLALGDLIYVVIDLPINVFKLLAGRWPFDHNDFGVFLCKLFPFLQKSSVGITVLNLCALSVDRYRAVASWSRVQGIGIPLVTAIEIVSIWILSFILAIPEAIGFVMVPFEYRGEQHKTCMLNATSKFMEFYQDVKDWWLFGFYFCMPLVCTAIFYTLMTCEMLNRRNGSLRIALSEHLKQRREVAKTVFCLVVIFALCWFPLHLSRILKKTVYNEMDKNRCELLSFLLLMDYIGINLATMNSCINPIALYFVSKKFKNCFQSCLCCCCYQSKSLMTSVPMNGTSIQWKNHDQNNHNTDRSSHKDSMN

## CC(C)[C@@H]1CC[C@@H](C)C[C@H]1O [l-menthol]
[1]
  Inhibition by l-Menthol (%): 0%
[2]
  Inhibition by l-Menthol (%): 10.09%
[3]
  Inhibition by l-Menthol (%): 0%
[4]
  Inhibition by l-Menthol (%): 5.11%
[5]
  Inhibition by l-Menthol (%): 0%
[6]
  Inhibition by l-Menthol (%): 14.04%
[7]
  Inhibition by l-Menthol (%): 8.32%
[8]
  Inhibition by l-Menthol (%): 0%
[9]
  Inhibition by l-Menthol (%): 2.08%
[10]
  Inhibition by l-Menthol (%): 4.86%
[11]
  Inhibition by l-Menthol (%): 21.17%
[12]
  Inhibition by l-Menthol (%): 0%
[13]
  Inhibition of the binding of 32 isotope-labeled ligands (Table 3 (b)): did not measurably inhibit
  Inhibition rates, 9 isotope-labeled ligands (Table 3 (a)): < 1%
[14]
  Inhibition by l-Menthol (%): 1.1%
[15]
  Inhibition by l-Menthol (%): 2.21%
[16]
  Inhibition by l-Menthol (%): 1.37%
[17]; 100-800 mg/kg s.c., Kruskal-Wallis test P < 0.0001
  Dose dependence of the ambulation-promoting effect: dose dependent
[17]; subcutaneous 100-800 mg/kg
  Time of maximum ambulatory activity after administration: 5 min
[18]
  Inhibition by l-Menthol (%): 2.48%
[19]
  Inhibition by l-Menthol (%): 11.34%
[20]
  Inhibition by l-Menthol (%): 0.37%
[21]
  Inhibition by l-Menthol (%): 5.74%
[22]
  Inhibition by l-Menthol (%): 5.76%
[23]
  Inhibition by l-Menthol (%): 3.79%
[24]
  Inhibition by l-Menthol (%): 2.56%
[25]
  Inhibition by l-Menthol (%): 1.27%
[26]
  Inhibition by l-Menthol (%): 0.68%
[27]
  Inhibition by l-Menthol (%): 11.63%
[28]
  Inhibition by l-Menthol (%): 0.12%
[29]
  Inhibition by l-Menthol (%): 0%
[30]
  Inhibition by l-Menthol (%): 21.62%
[31]
  Inhibition by l-Menthol (%): 0%
[32]
  Inhibition by l-Menthol (%): 5.13%
[33]
  Inhibition by l-Menthol (%): 0%
[34]
  Inhibition by l-Menthol (%): 0%
[35]
  Inhibition by l-Menthol (%): 0.86%
[36]
  Concentration dependence of inhibition of the [3H]-WIN35,428 binding: concentration-dependent
[36]; 0.1 mM l-menthol, Human recombinant
  Inhibition by l-Menthol (%): 20.67%
[36]; read-out: IC50 for inhibition of the [3H]-WIN35,428 binding, human recombinant dopamine transporter, 7 concentrations, duplicate
  IC50: 719 µM
[36]; read-out: Ki (mol/L), inhibition of the binding of [3H]-WIN35,428, Dopamine transporter (Human), Ki=IC50/(1+[L/Kd])
  Ki: 0.000615 mol/L
[37]
  Inhibition by l-Menthol (%): 6.03%
[38]
  Inhibition by l-Menthol (%): 0%
[39]
  Inhibition by l-Menthol (%): 3.74%

Reference: article PMC8237303 (Heliyon, 2021)
